The record followed here is ChEMBL document CHEMBL1142704, “Design and biological evaluation of linear and cyclic phosphopeptide ligands of the N-terminal SH2 domain of protein tyrosine phosphatase SHP-1” (J Med Chem, 2005).

*1 amine or outer side, *2 acyl side, *3 side chain or, on linkers, in order; H or OH if unused. Where a SMILES comes first, the peptide text is derived from it. Bridges are numbered along the chain shown (N, C = ends). [ ]: non-standard residue; d: D form. X1 = O=C(CC[C@H](N[*:1])C(=O)[*:2])CN[*:3]; X4 = O=C([C@@H](N[*:1])C(O)c1ccccc1)[*:2]; X5 = O=C(CN[*:3])C[C@H](N[*:1])C(=O)[*:2]; pY = N[C@@H](Cc1ccc(OP(=O)(O)O)cc1)C(=O)O; hPhe = N[C@@H](CCc1ccccc1)C(=O)O; Tic = O=C(O)[C@@H]1Cc2ccccc2CN1; Nle = CCCC[C@H](N)C(=O)O; CO = O=C([*:1])[*:2]

Test [1] addresses T1, Tyrosine-protein phosphatase non-receptor type 6 (Homo sapiens, UniProt P29350). Nature of the test: Dissociation constant for the interaction with the GST-N-SH2 domain of SHP-1; nb is no binding. The essentials:
(§1)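 SPR at room temperature in 10 mM Hepes pH 7.4, 150 mM NaCl, 3.4 mM EDTA, 0.005% Tween20. Biotinylated peptides captured on the chip to 20-40 RU. FPLC-purified GST-SHP-1 N-SH2 was injected 5 min at 30 µL/min, then dissociation was followed. Blank flow cell subtracted. Equilibrium RU vs domain concentration was fit to a one-site hyperbola for Kd.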

Test [2] deals with T1, Tyrosine-protein phosphatase non-receptor type 6. Description: Concentration required to stimulate SHP-1 enzymatic activity by 50%; not active. The essentials:
(§2)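 SHP-1 activity on p-nitrophenyl phosphate (10 mM) in 50 mM Hepes pH 7.4, 50 mM NaCl, 1 mM EDTA, 1 mM TCEP with 0-500 µM peptide. Enzyme (0.5 µg) added last, 30 min at room temperature, stopped with 1 M NaOH, A405 read. Activity relative to no-peptide enzyme. Duplicates, mean of three independent experiments. Not active: maximal activity ≤0.4 relative to Ros pY2267.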

The target is the same in test [3]. Nature of the test: Dissociation constant for the interaction with the GST-N-SH2 domain of SHP-1. The essentials:
as §1

The target is the same in test [4]. Nature of the test: Concentration required to stimulate SHP-1 enzymatic activity by 50%. The gist of the method:
as §2

T1 sequence (P29350 whole entry, the tested form may be a part): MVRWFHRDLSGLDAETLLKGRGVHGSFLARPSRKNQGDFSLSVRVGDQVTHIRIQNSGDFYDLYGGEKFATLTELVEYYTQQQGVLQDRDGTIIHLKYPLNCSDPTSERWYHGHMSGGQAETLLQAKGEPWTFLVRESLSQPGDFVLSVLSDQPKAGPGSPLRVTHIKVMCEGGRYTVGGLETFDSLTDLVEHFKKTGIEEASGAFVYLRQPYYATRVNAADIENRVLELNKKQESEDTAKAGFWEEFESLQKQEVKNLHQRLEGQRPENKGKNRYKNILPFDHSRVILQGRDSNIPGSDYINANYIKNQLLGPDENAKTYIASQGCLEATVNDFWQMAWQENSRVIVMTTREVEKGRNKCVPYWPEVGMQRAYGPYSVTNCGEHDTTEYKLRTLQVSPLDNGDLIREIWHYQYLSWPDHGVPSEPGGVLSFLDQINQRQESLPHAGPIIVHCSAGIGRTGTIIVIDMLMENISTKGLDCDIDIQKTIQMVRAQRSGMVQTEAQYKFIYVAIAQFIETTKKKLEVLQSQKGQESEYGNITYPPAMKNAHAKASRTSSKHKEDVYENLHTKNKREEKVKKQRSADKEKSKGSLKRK

A word on the Kd: it is the equilibrium constant for the complex coming apart. For orientation: EC50 means the midpoint of the concentration-response curve. Take `CSCC[C@@H]1NC(=O)[C@H](Cc2ccc(OP(=O)(O)O)cc2)NC(=O)[C@@H](NC(=O)[C@H](CC(C)C)NC(=O)CNC(=O)[C@@H](N)CCC(=O)O)CCCCNC(=O)CC[C@@H](C(=O)N[C@@H](CC(C)C)C(=O)O)NC1=O` (H-EGLK[pY]MEL-OH; lactam 4-7): the Kd result in test [1] is reported as “Not Active”. Besides, in test [2], the EC50 entry is on record as “Not Active”.
Regarding `CSCC[C@@H]1NC(=O)[C@H](Cc2ccc(OP(=O)(O)O)cc2)NC(=O)[C@@H](NC(=O)[C@H](CC(C)C)NC(=O)CNC(=O)[C@@H](N)CCC(=O)O)CCCCNC(=O)NCC(=O)CC[C@@H](C(=O)N[C@@H](CC(C)C)C(=O)O)NC1=O` (H-EGLK[pY]M[X1]L-OH; linker 4-7 via CO), in test [3], the Kd is 210 nM. In addition, the EC50 result in test [4] is “Not Active”.
For `CSCC[C@@H]1NC(=O)[C@H](Cc2ccc(OP(=O)(O)O)cc2)NC(=O)[C@@H](NC(=O)[C@H](CC(C)C)NC(=O)CNC(=O)[C@@H](N)CCC(=O)O)CCCCNC(=O)NCC(=O)C[C@@H](C(=O)N[C@@H](CC(C)C)C(=O)O)NC1=O` (H-EGLK[pY]M[X5]L-OH; linker 4-7 via CO), the Kd in test [3] is 110 nM. In addition, the EC50 entry in test [2] is “Not Active”.
For `CC(C)C[C@H](NC(=O)[C@@H](NC(=O)[C@H](Cc1ccccc1)NC(=O)[C@H](Cc1ccc(OP(=O)(O)O)cc1)NC(=O)[C@H](CC(N)=O)NC(=O)[C@H](CC(C)C)NC(=O)CNC(=O)[C@@H](N)CCC(=O)O)C(C)C)C(N)=O` (H-EGLN[pY]FVL-NH2), the affinity in test [3], expressed as Kd, was 690 nM. For the same molecule, in test [4] (read-out: EC50), the EC50 was 70000 nM.
As for `CSCC[C@H](NC(=O)[C@H](Cc1ccc(OP(=O)(O)O)cc1)NC(=O)[C@H](CC(N)=O)NC(=O)[C@H](CC(C)C)NC(=O)CNC(=O)[C@@H](N)CCC(=O)O)C(=O)N[C@H](C(=O)N[C@@H](Cc1ccccc1)C(N)=O)C(C)C` (H-EGLN[pY]MVF-NH2), in test [3], the Kd came to 1000 nM. The EC50 in test [4] (read-out: EC50) turned out to be 140000 nM.
For the molecule `CSCC[C@H](NC(=O)[C@H](Cc1ccc(OP(=O)(O)O)cc1)NC(=O)[C@H](CC(N)=O)NC(=O)[C@H](CC(C)C)NC(=O)CNC(=O)[C@@H](N)CCC(=O)O)C(=O)N[C@H](C(=O)N[C@@H](CC(C)C)C(N)=O)C(C)C` (H-EGLN[pY]MVL-NH2), the Kd in test [3] was determined as 1440 nM. In addition, the EC50 in test [4] (read-out: EC50) amounted to 160000 nM.
For `CSCC[C@H](NC(=O)[C@H](Cc1ccc(OP(=O)(O)O)cc1)NC(=O)[C@H](CC(N)=O)NC(=O)[C@H](CC(C)C)NC(=O)CNC(=O)[C@@H](N)CCC(=O)O)C(=O)N[C@H](C(=O)N[C@H](C(N)=O)C(O)c1ccccc1)C(C)C` (stereo partly specified) (H-EGLN[pY]MV[X4]-NH2), in that order: 290 nM and 85000 nM.
Regarding `CCCC[C@H](NC(=O)[C@H](Cc1ccc(OP(=O)(O)O)cc1)NC(=O)[C@H](CC(N)=O)NC(=O)[C@H](CC(C)C)NC(=O)CNC(=O)[C@@H](N)CCC(=O)O)C(=O)N[C@H](C(=O)N[C@@H](Cc1ccccc1)C(N)=O)C(C)C` (H-EGLN[pY][Nle]VF-NH2), the Kd in test [3] stood at 230 nM. Also, the EC50 in test [4] (read-out: EC50) stood at 60000 nM.
Regarding `CC[C@H](C)[C@H](NC(=O)[C@@H]1Cc2ccccc2CN1C(=O)[C@H](Cc1ccc(OP(=O)(O)O)cc1)NC(=O)[C@H](CC(N)=O)NC(=O)[C@H](CC(C)C)NC(=O)CNC(=O)[C@@H](N)CCC(=O)O)C(=O)N1Cc2ccccc2C[C@H]1C(N)=O` (H-EGLN[pY][Tic]I[Tic]-NH2), the Kd result in test [1] is “Not Active”. For the same molecule, the EC50 result in test [2] is “Not Active”.
With `CC(C)C[C@H](NC(=O)[C@@H](NC(=O)[C@@H](NC(=O)[C@H](Cc1ccc(OP(=O)(O)O)cc1)NC(=O)[C@H](CC(N)=O)NC(=O)[C@H](CC(C)C)NC(=O)CNC(=O)[C@@H](N)CCC(=O)O)C(O)c1ccccc1)C(C)C)C(N)=O` (stereo partly specified) (H-EGLN[pY][X4]VL-NH2), the Kd in test [3] turned out to be 1080 nM. Besides, the EC50 in test [4] (read-out: EC50) amounted to 220000 nM.
On the same counts, the results for `CC(C)C[C@H](NC(=O)[C@@H](NC(=O)[C@H](CCc1ccccc1)NC(=O)[C@H](Cc1ccc(OP(=O)(O)O)cc1)NC(=O)[C@H](CC(N)=O)NC(=O)[C@H](CC(C)C)NC(=O)CNC(=O)[C@@H](N)CCC(=O)O)C(C)C)C(N)=O` (H-EGLN[pY][hPhe]VL-NH2) are 900 nM and 140000 nM.
On the same counts, the results for `CC(C)C[C@H](NC(=O)[C@@H](NC(=O)[C@@H](NC(=O)[C@H](Cc1ccc(OP(=O)(O)O)cc1)NC(=O)[C@H](CC(N)=O)NC(=O)[C@H](CC(C)C)NC(=O)CNC(=O)[C@@H](N)CCC(=O)O)C(C)c1ccccc1)C(C)C)C(N)=O` (stereo in doubt; 5a) are 240 nM and 50000 nM.
For `CC(C)C[C@H](NC(=O)[C@@H](NC(=O)[C@@H](NC(=O)[C@H](Cc1ccc(OP(=O)(O)O)cc1)NC(=O)[C@H](CC(N)=O)NC(=O)[C@H](CC(C)C)NC(=O)CNC(=O)[C@@H](N)CCC(=O)O)C(C)c1ccccc1)C(C)C)C(N)=O` (stereo in doubt; 5b), in that order: 160 nM and 220000 nM.
